According to ChEMBL document CHEMBL2417468, “4β-[4'-(1-(Aryl)ureido)benzamide]podophyllotoxins as DNA topoisomerase I and IIα inhibitors and apoptosis inducing agents” (2013):
Active and inactive are the calls of the source. The calls are words filed in the database; no cut-off is given here.

Key:
[1] = system: COLO 205; assay: Cell cycle arrest in human COLO205 cells assessed as accumulation at S phase at 2 uM after 24 hrs by propidium iodide staining-based FACS flow cytometric analysis (reference value: 4.21%); format: functional
[2] = system: A549; assay: Growth inhibition of human A549 cells after 48 hrs by sulforhodamine B assay; format: functional
[3] = system: COLO 205; assay: Cytotoxicity against human COLO205 cells assessed as reduction in cellular ATP level at 2 uM after 24 hrs by bioluminescence assay; format: functional, cell-based
Summary of the method: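 Colo-205 cells exposed 24 h at 2 µM, lysed in ice-cold RIPA, debris spun off at 4 °C; intracellular ATP in supernatant by luciferin-luciferase bioluminescence kit; three independent experiments, mean ± S.D., untreated control.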

[4] = system: A2780; assay: Growth inhibition of human A2780 cells after 48 hrs by sulforhodamine B assay; format: functional
[5] = system: COLO 205; assay: Cell cycle arrest in human COLO205 cells assessed as accumulation at G0/G1 phase at 2 uM after 24 hrs by propidium iodide staining-based FACS flow cytometric analysis (reference value: 65.23%); format: functional
[6] = system: COLO 205; assay: Cell cycle arrest in human COLO205 cells assessed as accumulation at G2/M phase at 2 uM after 24 hrs by propidium iodide staining-based FACS flow cytometric analysis (reference value: 29.52%); format: functional
[7] = system: MCF7; assay: Growth inhibition of human MCF7 cells after 48 hrs by sulforhodamine B assay; format: functional; details: MCF7, 48 h
[8] = system: COLO 205; assay: Cytotoxicity against human COLO205 cells assessed as viable cells at 2 uM after 24 hrs by trypan blue exclusion assay; format: functional, cell-based
Summary of the method: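 Colo-205 cells treated 24 h at 1, 2 and 4 µM, trypsinised, mixed with 0.4% trypan blue (10 µl per 100 µl cells), counted on haemocytometer; percentage dead cells calculated; triplicate samples.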

[9] = system: COLO 205; assay: Induction of apoptosis in human COLO205 cells assessed as caspase-3 activation at 2 uM after 24 hrs by ELISA; format: functional, cell-based
Summary of the method: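 Colo-205 cells exposed 24 h at 2 µM; lysates in 2X reaction buffer with DTT plus caspase substrate, 1 h at 37 °C; fluorescence read at ex 400/em 505 nm; three independent experiments, mean ± S.D., versus untreated control.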

[10] = (§1) Growth inhibition of human Gurav cells after 48 hrs by sulforhodamine B assay; format: functional
[11] = target: DNA topoisomerase 2-alpha (Homo sapiens) (UniProt P11388); assay: Inhibition of human topoisomerase 2alpha-mediated relaxation of supercoiled pBR322 DNA at 2 uM after 30 mins by agarose gel electrophoresis
Summary of the method: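 Purified human topoisomerase IIα (4 units) with 200 ng supercoiled pBR322 and compound at 2 µM, 30 min at 30 °C in 10 mM Tris-HCl pH 7.9, 50 mM NaCl, 5 mM MgCl2, 1 mM EDTA, 1 mM ATP, 15 µg/mL BSA; EDTA-stopped; 1% agarose gel in TAE, ethidium bromide, UV visualisation.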

[12] = system: COLO 205; assay: Cytotoxicity against human COLO205 cells assessed as cell viability at <0.5 to 1 uM after 24 hrs by MTT assay; format: functional, cell-based
Summary of the method: (§2)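 Colo-205 (RPMI, 10% FCS) and MDA-MB-231 (DMEM, 2 mM glutamax, 10% FCS, penicillin/streptomycin) seeded at 1 104 cells/well, 18 h preincubation; fresh medium with compound at 0.5, 1, 2 and 4 µM for 24 h at 37 °C; MTT 2 h, formazan solubilised, OD 570 nm; DMSO ≤0.25%, DMSO-only wells as untreated control.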

[13] = system: COLO 205; assay: Cytotoxicity against human COLO205 cells assessed as cell viability at 2 to 4 uM after 24 hrs by MTT assay; format: functional, cell-based; summary of the method: as §2
[14] = system: HOP-62; assay: Growth inhibition of human HOP62 cells after 48 hrs by sulforhodamine B assay; format: functional
[15] = system: SiHa; assay: Growth inhibition of human SiHa cells after 48 hrs by sulforhodamine B assay; format: functional
[16] = system: KB; assay: Growth inhibition of human KB cells after 48 hrs by sulforhodamine B assay; format: functional
[17] = system: COLO 205; assay: Growth inhibition of human COLO205 cells after 48 hrs by sulforhodamine B assay; format: functional
[18] = system: MDA-MB-231; assay: Cytotoxicity against human MDA-MB-231 cells assessed as cell viability at <0.5 to 1 uM after 24 hrs by MTT assay; format: functional, cell-based; summary of the method: as §2
[19] = system: MDA-MB-231; assay: Cytotoxicity against human MDA-MB-231 cells assessed as cell viability at 2 to 4 uM after 24 hrs by MTT assay; format: functional, cell-based; summary of the method: as §2
[20] = system: ZR-75-1; assay: Growth inhibition of human ZR-75-1 cells after 48 hrs by sulforhodamine B assay; format: functional; details: ZR-75-1, 48 h
[21] = (§3) Growth inhibition of human DWD cells after 48 hrs by sulforhodamine B assay; format: functional
[22] = system: COLO 205; assay: Induction of apoptosis in human COLO205 cells assessed as caspase-3 activation at 2 uM after 24 hrs by Western blotting analysis; format: functional, cell-based
Summary of the method: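 Colo-205 cells grown to 80% confluency, 2 µM final for 24 h; RIPA lysates with protease inhibitors, Bradford-quantified, 50 µg protein per lane on 12% SDS-PAGE, PVDF transfer, probed overnight at 4 °C for active caspase-3, β-actin as loading control, chemiluminescent detection.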

[23] = system: DWD; assay: as §3; format: functional
[24] = system: Gurav; assay: as §1; format: functional

Chain of DNA topoisomerase 2-alpha (Homo sapiens) (P11388 whole entry): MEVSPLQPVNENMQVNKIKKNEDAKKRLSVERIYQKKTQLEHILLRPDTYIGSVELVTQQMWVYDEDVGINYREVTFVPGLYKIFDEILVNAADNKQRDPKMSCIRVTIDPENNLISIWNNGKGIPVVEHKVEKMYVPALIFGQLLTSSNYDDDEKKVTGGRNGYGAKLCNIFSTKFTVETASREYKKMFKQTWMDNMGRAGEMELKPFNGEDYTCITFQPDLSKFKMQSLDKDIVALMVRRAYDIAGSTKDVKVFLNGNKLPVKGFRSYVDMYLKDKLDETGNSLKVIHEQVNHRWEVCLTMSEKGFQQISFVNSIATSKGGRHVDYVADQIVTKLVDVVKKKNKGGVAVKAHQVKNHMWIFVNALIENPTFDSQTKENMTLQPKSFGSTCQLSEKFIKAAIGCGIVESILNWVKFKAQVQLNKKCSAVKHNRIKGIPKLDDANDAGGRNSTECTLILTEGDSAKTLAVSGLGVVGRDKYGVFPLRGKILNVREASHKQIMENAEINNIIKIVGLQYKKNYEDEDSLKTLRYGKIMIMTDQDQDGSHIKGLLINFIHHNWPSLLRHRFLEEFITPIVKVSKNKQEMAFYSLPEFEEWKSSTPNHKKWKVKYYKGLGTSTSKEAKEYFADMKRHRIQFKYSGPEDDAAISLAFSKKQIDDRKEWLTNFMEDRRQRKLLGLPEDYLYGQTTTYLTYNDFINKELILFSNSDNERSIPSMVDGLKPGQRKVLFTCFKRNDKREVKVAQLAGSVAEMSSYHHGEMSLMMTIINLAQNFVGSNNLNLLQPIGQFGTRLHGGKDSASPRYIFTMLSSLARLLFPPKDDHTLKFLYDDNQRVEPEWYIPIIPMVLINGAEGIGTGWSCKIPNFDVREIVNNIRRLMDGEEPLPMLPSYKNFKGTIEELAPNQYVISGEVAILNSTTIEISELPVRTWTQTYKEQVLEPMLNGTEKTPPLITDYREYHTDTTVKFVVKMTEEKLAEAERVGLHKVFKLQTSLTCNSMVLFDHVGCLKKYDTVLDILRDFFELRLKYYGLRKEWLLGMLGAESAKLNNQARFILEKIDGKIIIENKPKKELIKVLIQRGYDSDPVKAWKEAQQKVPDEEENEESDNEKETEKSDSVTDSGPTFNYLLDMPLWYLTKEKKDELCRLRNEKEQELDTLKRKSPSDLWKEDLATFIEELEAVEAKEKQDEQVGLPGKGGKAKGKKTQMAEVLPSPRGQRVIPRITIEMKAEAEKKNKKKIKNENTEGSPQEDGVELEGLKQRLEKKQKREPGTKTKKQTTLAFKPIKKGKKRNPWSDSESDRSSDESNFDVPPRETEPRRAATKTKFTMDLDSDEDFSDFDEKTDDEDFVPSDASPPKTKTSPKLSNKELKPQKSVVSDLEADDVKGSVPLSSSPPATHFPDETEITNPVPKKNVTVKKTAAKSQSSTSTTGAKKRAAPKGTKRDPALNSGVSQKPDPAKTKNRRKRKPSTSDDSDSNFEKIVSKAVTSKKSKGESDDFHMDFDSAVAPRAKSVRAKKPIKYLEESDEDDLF

| Structure (SMILES) | Percent of cells in S phase [1] | GI50 ([2]; A549, 48 h) | Activity [3] | GI50 ([4]; A2780, 48 h) | Activity [5] | Activity [6] | GI50 [7] | Activity [8] | Activity [9] | GI50 [10] | Inhibition of relaxation (qualitative call) [11] | Activity [12] | Activity [13] | GI50 ([14]; HOP-62, 48 h) | GI50 [15] | GI50 [16] | GI50 ([17]; COLO 205, 48 h) | Activity [18] | GI50 [20] | GI50 [21] | further results |
| --- | --- | --- | --- | --- | --- | --- | --- | --- | --- | --- | --- | --- | --- | --- | --- | --- | --- | --- | --- | --- | --- |
| COc1cc([C@@H]2c3cc4c(cc3[C@@H](NC(=O)c3ccc(NC(=O)NCCBr)cc3)[C@H]3COC(=O)[C@H]23)OCO4)cc(OC)c1OC | 5.96% | 100 nM | Active | 140 nM | 74.1% | 19.94% | 140 nM | Active | Active | 1850 nM | Active | inactive | Active | 100 nM | 210 nM | inactive | 10 nM | inactive | 160 nM | 170 nM | Activity [19]: Active; Activity [22]: Active |
| COc1cccc2c1C(=O)c1c(O)c3c(c(O)c1C2=O)C[C@@](O)(C(=O)CO)C[C@@H]3O[C@H]1C[C@H](N)[C@H](O)[C@H](C)O1 [DOXORUBICIN] |  |  |  | 160 nM |  |  | 170 nM |  |  | 170 nM |  |  |  | 140 nM | 170 nM | 170 nM | 140 nM |  |  | 100 nM |  |
| COc1cc([C@@H]2c3cc4c(cc3[C@@H](NC(=O)c3ccc(NC(=O)Nc5cccc6ccccc56)cc3)[C@H]3COC(=O)[C@H]23)OCO4)cc(OC)c1OC |  | 2010 nM |  | 2220 nM |  |  | 110 nM |  |  | 2900 nM |  |  |  |  | 2300 nM | inactive | 2230 nM |  | 2000 nM |  | GI50 [14]: inactive; GI50 [23]: inactive |
| COc1cc([C@@H]2c3cc4c(cc3[C@@H](NC(=O)c3ccc(NC(=O)Nc5ccc(Br)s5)cc3)[C@H]3COC(=O)[C@H]23)OCO4)cc(OC)c1OC |  | 1400 nM |  | 2100 nM |  |  | 120 nM |  |  |  |  |  |  | 2600 nM | 2900 nM | 2500 nM |  |  | 2400 nM | 100 nM | GI50 [24]: inactive; GI50 [17]: inactive |
| COc1cc([C@@H]2c3cc4c(cc3[C@@H](NC(=O)c3ccc(NC(=O)Nc5cc(C)cc(C)c5)cc3)[C@H]3COC(=O)[C@H]23)OCO4)cc(OC)c1OC |  |  |  |  |  |  | 150 nM |  |  | 2700 nM |  |  |  |  | inactive | 2310 nM |  |  | 2910 nM | 1600 nM | GI50 [2]: inactive; GI50 [4]: inactive; GI50 [14]: inactive; GI50 [17]: inactive |
| COc1ccc(NC(=O)Nc2ccc(C(=O)N[C@@H]3c4cc5c(cc4[C@@H](c4cc(OC)c(OC)c(OC)c4)[C@H]4C(=O)OC[C@@H]43)OCO5)cc2)cc1 | 5.09% | 1500 nM | Active | 1350 nM | 76.61% | 17.88% | 1100 nM | Active | Active | 240 nM | Active | inactive | Active | 120 nM | inactive | 2310 nM | 20 nM | inactive | 180 nM | 1700 nM | Activity [19]: Active; Activity [22]: Active |
| COc1cc([C@@H]2c3cc4c(cc3[C@@H](NC(=O)c3ccc(NC(=O)NCc5ccco5)cc3)[C@H]3COC(=O)[C@H]23)OCO4)cc(OC)c1OC |  | 2620 nM |  | 2300 nM |  |  | 2900 nM |  |  |  |  |  |  |  | inactive | 1930 nM | 2340 nM |  | 2600 nM | 2500 nM | GI50 [24]: inactive; GI50 [14]: inactive |
| COc1cc([C@@H]2c3cc4c(cc3[C@@H](NC(=O)c3ccc(NC(=O)Nc5cccc(Cl)c5)cc3)[C@H]3COC(=O)[C@H]23)OCO4)cc(OC)c1OC |  |  |  | 2800 nM |  |  | 2600 nM |  |  | 2010 nM |  |  |  | 2500 nM | inactive | inactive | 2600 nM |  | 2900 nM | 2300 nM | GI50 [2]: inactive |
| COc1cc([C@@H]2c3cc4c(cc3[C@@H](NC(=O)c3ccc(NC(=O)NCCCl)cc3)[C@H]3COC(=O)[C@H]23)OCO4)cc(OC)c1OC | 5.62% | 1120 nM | Active | 1300 nM | 76.22% | 18.15% | 100 nM | Active | Active | 100 nM | Active | inactive | Active | 120 nM | inactive | 210 nM | 10 nM | inactive | 2900 nM | 1600 nM | Activity [19]: Active; Activity [22]: Active |
| COc1cc([C@@H]2c3cc4c(cc3[C@@H](NC(=O)c3ccc(NC(=O)Nc5ccc(F)c(Cl)c5)cc3)[C@H]3COC(=O)[C@H]23)OCO4)cc(OC)c1OC |  | 1500 nM |  |  |  |  | 120 nM |  |  |  |  |  |  | 2710 nM | inactive | 2010 nM | 2520 nM |  | 2900 nM | 2610 nM | GI50 [4]: inactive; GI50 [24]: inactive |
